Experimental data as given in PMC7027977 (Clinical Pharmacology and Therapeutics, 2019).
Values joined by “and” are separate entries in the source; they are usually repeats but may differ in a detail not shown here. Identical values can stand only once. Like-named read-outs stand apart in the source and are kept apart here.

Experiments:
[1] = system: patients with CD; details: cited from earlier work
[2] = system: subjects with moderate‐to‐severe active Crohn's disease; assay: Regression; format: in vivo, human; details: Cave as exposure metric; week 12/16
In short: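 SES-CD came from centrally read ileocolonoscopy at screening and at a randomly assigned week 12 or 16, with the two weeks pooled. End points were endoscopic response 25% and 50% and endoscopic remission, with nonresponder imputation. Regression Emax models related them to individual steady-state Cave over the dosing interval. The study used placebo and 3–24 mg b.i.d. or 24 mg q.d. IR oral dosing.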

[3] = format: in vivo, human; details: healthy subjects, ER formulation study
In short: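 ER absorption parameters were estimated from phase I data in healthy volunteers given the extended-release formulation. They were then incorporated into the exposure–response models to simulate ER q.d. regimens.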

[4] = cited from earlier work
[5] = format: in vivo, human; details: for Cmax: human, plasma, oral
In short: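 Patients with Crohn's disease took oral IR tablets at 3, 6, 12 or 24 mg b.i.d. or 24 mg q.d. for a 16-week induction. Sparse plasma samples were taken at weeks 2, 4, 8, 12 and 16, with time from last dose recorded, and assayed by validated LC-MS. Steady-state Cmax and Cmin came from empirical Bayesian individual estimates. Cave = Dose/(CL/F × dosing interval). Values are median (5th–95th percentiles).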

[6] = Population pharmacokinetic analysis of upadacitinib IR formulation; format: in vivo, human
In short: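 A population PK model previously built for healthy subjects and RA patients was the starting model. It was fitted to sparse CELEST plasma concentrations: weeks 2–16, validated LC-MS, sampling time relative to last dose recorded. Covariate effects were judged by differences in Cave between covariate groups. Dose was tested as a covariate on model parameters to assess dose proportionality.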

[7] = 3 mg b.i.d. IR, steady-state, CD patients, CELEST
[8] = 6 mg b.i.d. IR, steady-state, CD patients, CELEST
[9] = 12 mg b.i.d. IR, steady-state, CD patients, CELEST
[10] = 24 mg b.i.d. IR, steady-state, CD patients, CELEST
[11] = 24 mg q.d. IR, steady-state, CD patients, CELEST

In the case of `O=C(Nc1nc2cccc(-c3ccc(CN4CCS(=O)(=O)CC4)cc3)n2n1)C1CC1` [Filgotinib], the “efficacy in CD” value [1] is given as “has shown efficacy”.
In the case of `CC[C@@H]1CN(C(=O)NCC(F)(F)F)C[C@@H]1c1cnc2cnc3[nH]ccc3n12` [Upadacitinib], the “EC50 for endoscopic remission” value [2] is reported as 0.027 µg/mL, the “EC50 for endoscopic response 50%” value [2] is reported as 0.026 µg/mL and the “bioavailability of ER formulation relative to IR formulation” value [3] is reported as 74%. For the same compound, the “dose proportionality of plasma exposures” value ([4]; 3–48 mg IR or 7.5–45 mg ER, ref 21,23 (data on file at AbbVie)) was “dose‐proportional”, the “functional half‐life” value ([4]; IR formulation) was 3 to 4 h and the “increase in bioavailability from the ER formulation after a high‐fat meal” value [4] was ~ 20%. For the same compound, the “relative bioavailability of ER formulation” value ([4]; more extensive dataset in subjects with RA) was 76%, the “time to reach maximum plasma concentration” value ([4]; oral, IR formulation) was 1 to 2 h and the “exposure of ER 15 mg and 30 mg q.d. vs IR 6 mg b.i.d. and 12 mg b.i.d.” value ([4]; phase I study, healthy subjects) was “equivalent Cave and similar Cmax and Cmin”. For the same compound, the “Cave, median (5th to 95th percentiles)” value [5, 7] was 6.9 (4.6–14.1) ng/mL, the “Cmin, median (5th to 95th percentiles)” value [5, 7] was 1.2 (0.4–6.6) ng/mL and the “Cave, median (5th to 95th percentiles)” value [5, 8] was 14.9 (7.6–25.2) ng/mL. For the same compound, the “Cmin, median (5th to 95th percentiles)” value [5, 8] was 2.6 (0.2–7.5) ng/mL, the “Cave, median (5th to 95th percentiles)” value [5, 9] was 26.7 (8.5–49.6) ng/mL and the “Cmax, median (5th to 95th percentiles)” value [5, 9] was 80.7 (25.3–124) ng/mL. For the same compound, the “Cmin, median (5th to 95th percentiles)” value [5, 9] was 4.9 (0.2–25.2) ng/mL, the “Cave, median (5th to 95th percentiles)” value [5, 10] was 55.1 (29.8–91.8) ng/mL and the “Cmin, median (5th to 95th percentiles)” value [5, 10] was 7.8 (1.8–20.7) ng/mL. The “Cave, median (5th to 95th percentiles)” value [5, 11] was 25.1 (13.6–92.0) ng/mL, the “Cmin, median (5th to 95th percentiles)” value [5, 11] was 1.7 (0.3–34.2) ng/mL and the Cmax ([5]; 3 mg) was 21.8 ng/mL. For the same compound, the Cmax ([5]; 6 mg) was 40.2 ng/mL, the Cmax ([5]; 24 mg) was 161 ng/mL and the “dose proportionality of exposure” value ([6]; 3–24 mg b.i.d.) was “approximately dose‐proportional”. The “higher Cave with renal impairment” value ([6]; creatinine clearance 50 mL/minute vs 110 mL/minute) was 28%, the “CL/F in subjects with CD relative to healthy subjects” value ([6]; population PK) was “comparable” and the “lower clearance in subjects with RA compared with non‐RA subjects” value ([6]; population PK) was 22% and ~ 20%. For the same compound, the “higher Cave in women compared with men” value ([6]; population PK covariate) was 18%, the “lower CL/F in women compared with men” value ([6]; population PK covariate) was 15% and the “lower Vc/F in women compared with men” value ([6]; population PK covariate) was 25%. The “difference in Cave among different covariate groups” value ([6]; renal impairment, sex, bodyweight covariates) was less than 30%, the “lower Cave in subjects with CD than in subjects with RA” value ([6]; same dose) was ~ 20% and the “Intersubject variability in CL/F” value ([6]; subjects with CD) was 41%. For the same compound, the “Intersubject variability in Vc/F” value ([6]; subjects with CD) was 29%.
For `C[C@@H]1CCN(C(=O)CC#N)C[C@@H]1N(C)c1ncnc2[nH]ccc12` [tofacitinib], the “efficacy in patients with CD” value ([1]; two phase II studies) is given as “did not demonstrate efficacy”.
